Experimental data from ChEMBL document CHEMBL2163314, “Potent aminocyclitol glucocerebrosidase inhibitors are subnanomolar pharmacological chaperones for treating gaucher disease” (J Med Chem, 2012).
Calls of active or inactive are those of the source. The calls are words filed in the database; no cut-off is given here.

Key:
[1] = target: T1, Lysosomal acid glucosylceramidase (Homo sapiens, UniProt P04062); experiment: Binding affinity to recombinant imiglucerase using 4-methylumbelliferyl-beta-D-glucopyranoside as substrate preincubated for 30 mins before substrate addition by Lineweaver-Burk plot assay
T1 sequence (P04062 whole entry): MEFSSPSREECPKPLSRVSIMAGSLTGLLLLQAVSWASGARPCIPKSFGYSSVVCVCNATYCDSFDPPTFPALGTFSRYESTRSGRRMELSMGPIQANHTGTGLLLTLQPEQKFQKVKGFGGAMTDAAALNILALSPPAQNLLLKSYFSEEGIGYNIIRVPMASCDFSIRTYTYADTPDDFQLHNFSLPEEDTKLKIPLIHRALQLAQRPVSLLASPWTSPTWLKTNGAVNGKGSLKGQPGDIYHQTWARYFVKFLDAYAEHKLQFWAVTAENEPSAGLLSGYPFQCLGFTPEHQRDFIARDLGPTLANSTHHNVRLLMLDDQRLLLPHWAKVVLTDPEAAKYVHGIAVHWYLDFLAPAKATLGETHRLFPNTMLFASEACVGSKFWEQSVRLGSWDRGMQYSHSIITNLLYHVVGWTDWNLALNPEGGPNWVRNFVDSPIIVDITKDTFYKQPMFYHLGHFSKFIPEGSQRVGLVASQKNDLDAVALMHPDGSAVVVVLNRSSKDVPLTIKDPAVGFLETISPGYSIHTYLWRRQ

Prunus dulcis = experiment: Inhibition of almond beta-glucosidase at 100 uM
[2] = target: T1, Lysosomal acid glucosylceramidase; experiment: Competitive inhibition of recombinant Imiglucerase using 4-methylumbelliferyl-beta-D-glucopyranoside as substrate preincubated for 30 mins before substrate addition at pH 7.0 Lineweaver-Burk plot assay
[3] = target: T2, Lysosomal acid glucosylceramidase (Homo sapiens) (UniProt P04062); experiment: Inhibition of lysosomal beta-glucosidase in human fibroblast using 4-methylumbelliferyl-beta-D-glucopyranoside as substrate preincubated at 5 uM for 24 hrs before substrate addition measured after 2 hrs by fluorimetry
T2 sequence (whole entry): T1 sequence (P04062 whole entry)
How it was run: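 Wild-type human fibroblasts (DMEM, 10% FBS; passages 14–30) plated overnight, then compound in fresh medium for 24 h at 37 °C, 5% CO2. Intact washed monolayers given PBS plus 200 mM acetate pH 4.0 and 5 mM 4-MU-β-glucoside, 37 °C for 2 h. Stopped by lysis in glycine/NaOH pH 10.6. Fluorescence at 355/460 nm; triplicate.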

[4] = target: T1, Lysosomal acid glucosylceramidase; experiment: Binding affinity to recombinant imiglucerase using 4-methylumbelliferyl-beta-D-glucopyranoside as substrate preincubated for 30 mins before substrate addition by Dixon plot assay
[5] = target: T1, Lysosomal acid glucosylceramidase; experiment: Competitive inhibition of recombinant Imiglucerase using 4-methylumbelliferyl-beta-D-glucopyranoside as substrate preincubated for 30 mins before substrate addition at pH 5.2 by Dixon plot assay
[6] = Stabilization of recombinant imiglucerase at 1 uM at 48 degC after 60 mins by fluorimetry relative to incubation at 37 degC
How it was run: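 Imiglucerase (2 mg/mL aliquots) heated at 48 °C with compound, three concentrations. At set times, residual activity measured with 4 mM 4-MU-β-glucoside (McIlvaine pH 5.2, Triton X-100, taurocholate) after acetate-phosphate pH 5.0, 10 min at 37 °C. Read at 355/460 nm. Ratio is relative enzymatic activity, inhibitor vs control, taken at 60 min. Activity relative to unheated (37 °C) enzyme; triplicate.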

[7] = target: T3, Beta-galactosidase (Homo sapiens) (UniProt P16278); experiment: Inhibition of lysosomal beta-galactosidase in human fibroblast at 50 uM after 24 hrs
T3 sequence (whole entry): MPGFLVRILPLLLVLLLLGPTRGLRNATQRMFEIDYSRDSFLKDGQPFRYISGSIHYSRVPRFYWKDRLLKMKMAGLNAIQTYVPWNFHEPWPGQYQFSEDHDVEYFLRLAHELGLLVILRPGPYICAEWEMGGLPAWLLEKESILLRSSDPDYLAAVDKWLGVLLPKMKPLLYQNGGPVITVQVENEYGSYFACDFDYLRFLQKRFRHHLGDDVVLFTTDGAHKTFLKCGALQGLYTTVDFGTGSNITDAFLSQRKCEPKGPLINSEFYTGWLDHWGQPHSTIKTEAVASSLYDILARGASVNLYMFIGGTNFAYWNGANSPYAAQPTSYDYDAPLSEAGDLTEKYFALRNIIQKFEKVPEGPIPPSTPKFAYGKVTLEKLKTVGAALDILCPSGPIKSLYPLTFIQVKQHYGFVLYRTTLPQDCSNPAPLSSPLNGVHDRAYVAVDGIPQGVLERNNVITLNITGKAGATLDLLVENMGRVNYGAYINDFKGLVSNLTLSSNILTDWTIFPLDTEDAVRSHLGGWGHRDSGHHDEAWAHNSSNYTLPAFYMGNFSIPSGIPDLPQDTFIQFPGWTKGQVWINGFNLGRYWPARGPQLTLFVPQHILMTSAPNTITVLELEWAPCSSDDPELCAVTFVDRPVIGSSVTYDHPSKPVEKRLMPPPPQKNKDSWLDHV
How it was run: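 Wild-type human fibroblasts (DMEM, 10% FBS, passages 14–30) were plated overnight, then exposed to compound in fresh medium for 24 h at 37 °C, 5% CO2. Lysosomal enzyme activity was then assayed in intact monolayers after the medium was removed. Triplicate determinations.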

| inhibition [3] [%] | Ratio [6] | Structure (SMILES) | Ki [1] [nM] | inhibition (Prunus dulcis) | IC50 [2] [nM] | Ki [4] [nM] | IC50 [5] [nM] | inhibition [7] |
| --- | --- | --- | --- | --- | --- | --- | --- | --- |
| > 39 | 2.2 | CCCCCCCCCO[C@H]1[C@@H](N)[C@H](O)[C@@H](O)[C@H](O)[C@H]1O.Cl | 130 | inactive | 120 | 130 | 450 | inactive |
| > 39 | 29 | CCCCCCCCCN[C@H]1[C@H](O)[C@@H](O)[C@H](O)[C@@H](O)[C@H]1OCCCCCCCCC.Cl | 1 | inactive | 5 | 1 | 4 | – |
| – | – | CCCCCCCCCN[C@H]1[C@H](O)[C@@H](O)[C@H](O)[C@@H](O)[C@@H]1O | 1900 | inactive | 780 | 1900 | 3900 | inactive |
| > 39 | 5.2 | CCCCCCCCCN[C@H]1[C@H](O)[C@@H](O)[C@H](O)[C@@H](O)[C@@H]1OCCCCCCCCC.Cl | 280 | inactive | 170 | 280 | 670 | – |
| – | – | CCCCCCCCCN[C@H]1[C@H](O)[C@@H](O)[C@H](O)[C@@H](O)[C@@H]1OC.Cl | 1580 | inactive | 670 | 1580 | 4400 | inactive |
| > 39 | 1.2 | CCCCCCCCCN(CCCCCCCCC)[C@@H]1[C@H](O)[C@H](O)[C@@H](O)[C@H](O)[C@H]1O.Cl | 820 | inactive | 530 | 820 | 1720 | – |
| – | – | CCCCCCCCCN[C@@H]1[C@H](O)[C@@H](O)[C@H](O)[C@@H](O)[C@@H]1O | 17900 | inactive | 24900 | 17900 | 52600 | inactive |

| Structure (SMILES) | inhibition [3] [%] | Ratio [6] | Ki [1] [nM] | inhibition (Prunus dulcis) | IC50 [2] [nM] | Ki [4] [nM] | IC50 [5] [nM] | inhibition [7] |
| --- | --- | --- | --- | --- | --- | --- | --- | --- |
| CCCCCCCCCN[C@@H]1[C@H](O)[C@H](O)[C@@H](O)[C@H](O)[C@H]1O.Cl | > 39 | 5 | 32 | inactive | 25 | 32 | 80 | inactive |
| CCCCCCCCCN[C@H]1[C@H](O)[C@@H](O)[C@H](O)[C@@H](O)[C@H]1OC.Cl | > 39 | 2 | 53 | inactive | 19 | 53 | 130 | inactive |
